ChEMBL document CHEMBL4765297, “In silico/in vitro screening and hit evaluation identified new phenothiazine anti-prion derivatives” (Eur J Med Chem, 2020)
The source made the active and inactive calls.

Legend:
ScN2a [1] = assay: Anti-prion activity against RML prion protein in mouse N2a cells assessed as Scrapie prion protein level at 1 uM in absence of proteinase K by Western blotting analysis relative to control; format: cell-based
Outline: (§1)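 ScN2a or ScGT1 cells chronically infected with RML or 22L prions (N2a in MEM/10% FBS; GT1 in DMEM/10% FBS) treated 4 days with compound (DMSO stock diluted in EtOH, then medium; final DMSO ≤0.1%). Immunoblot with anti-PrP Fab W226, ECL, densitometry, normalized to untreated control (100%).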

N2a [2] = assay: Cytotoxicity against mouse N2a cells assessed as reduction in cell viability incubated for 30 mins by Calcein assay; format: cell-based; conditions: 0.5 h
Outline: (§2)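 N2a, ScN2a, GT1 or ScGT1 cells seeded (2.5×10^4/mL MEM for N2a lines; 3×10^4/mL DMEM for GT1 lines), settled 1 day. Treated at 0.1, 1 and 10 µM for 5 days at 37 °C, 5% CO2. Read-outs: MTT (5 mg/mL, 3 h, DMSO/2-propanol solubilization, A590); CCK-8 (4 h, A450); calcein-AM (2.5 µM added, 30 min, 492/525 nm). Viability threshold 80%.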

ScN2a [3] = assay: Anti-prion activity against RML prion protein in mouse N2a cells assessed as Scrapie prion protein level at 1 uM in presence of proteinase K by Western blotting analysis relative to control; format: cell-based; outline: as §1
N2a [4] = assay: Cytotoxicity against mouse N2a cells assessed as reduction in cell viability incubated for 3 hrs by MTT assay; format: cell-based; outline: as §2
N2a [5] = assay: Cytotoxicity against mouse N2a cells assessed as reduction in cell viability incubated for 4 hrs by CCK-8 assay; format: cell-based; outline: as §2
ScN2a [6] = assay: Anti-prion activity against 22L prion protein in mouse ScN2a cells assessed as Scrapie prion protein level at 4 uM in presence of proteinase K by Western blotting analysis relative to control; format: cell-based; outline: as §1
ScN2a [7] = assay: Anti-prion activity in mouse ScN2a cells at 1:1 Prp to compound concentration in absence of proteinase K by Western blotting analysis relative to control; format: functional
Outline: (§3)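 Filtered through 3 kDa centrifugal membrane; filtrate (or compound alone, with or without filtration) given to ScN2a cells 4 days. PK-digested/undigested lysates immunoblotted with W226; three independent experiments, control normalized to 100%.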

ScGT1 [8] = assay: Anti-prion activity against RML prion protein in mouse ScGT1 cells assessed as Scrapie prion protein level at 4 uM in absence of proteinase K by Western blotting analysis relative to control; format: cell-based; outline: as §1
ScN2a [9] = assay: Anti-prion activity in mouse ScN2a cells at 2:1 Prp to compound concentration in absence of proteinase K by Western blotting analysis relative to control; format: functional; outline: as §3
ScGT1 [10] = assay: Anti-prion activity against 22L prion protein in mouse ScGT1 cells assessed as Scrapie prion protein level at 4 uM in presence of proteinase K by Western blotting analysis relative to control; format: cell-based; outline: as §1
ScN2a [11] = assay: Anti-prion activity in mouse ScN2a cells at 1:1 Prp to compound concentration in presence of proteinase K by Western blotting analysis relative to control; format: functional; outline: as §3
ScN2a [12] = assay: Anti-prion activity in mouse ScN2a cells at 1N in absence of proteinase K by Western blotting analysis relative to control; format: functional; outline: as §3
ScN2a [13] = assay: Anti-prion activity in mouse ScN2a cells in presence of proteinase K by Western blotting analysis relative to control; format: functional; outline: as §1
ScN2a [14] = assay: Anti-prion activity in mouse ScN2a cells at 1:2 Prp to compound concentration in absence of proteinase K by Western blotting analysis relative to control; format: functional; outline: as §3
ScN2a [15] = assay: Anti-prion activity in mouse ScN2a cells at 1:2 Prp to compound concentration in presence of proteinase K by Western blotting analysis relative to control; format: functional; outline: as §3
N2a [16] = assay: Anti-prion activity in mouse N2a cells assessed as effect on localization of cell membrane at 4 uM by immunofluorescence staining assay; format: functional, cell-based
Outline: (§4)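 N2a cells on poly-lysine coverslips treated with 0.4 or 4 µM. Chilled on ice 15 min, live surface staining with W226 (1:200) 20 min on ice, then fixed in 4% PFA and blocked in 7% goat serum. Alexa488 anti-mouse secondary 1 h, DAPI counterstain, confocal imaging of surface PrPC.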

ScN2a [17] = assay: Anti-prion activity in mouse ScN2a cells at 2:1 Prp to compound concentration in presence of proteinase K by Western blotting analysis relative to control; format: functional; outline: as §3
ScN2a [18] = assay: Anti-prion activity against 22L prion protein in mouse ScN2a cells assessed as Scrapie prion protein level at 4 uM in absence of proteinase K by Western blotting analysis relative to control; format: cell-based; outline: as §1
ScN2a [19] = assay: Anti-prion activity against RML prion protein in mouse ScN2a cells assessed as Scrapie prion protein level at 4 uM in absence of proteinase K by Western blotting analysis relative to control; format: cell-based; outline: as §1
ScGT1 [20] = assay: Anti-prion activity against RML prion protein in mouse ScGT1 cells assessed as Scrapie prion protein level at 4 uM in presence of proteinase K by Western blotting analysis relative to control; format: cell-based; outline: as §1
N2a [21] = assay: Anti-prion activity in mouse N2a cells assessed as effect on localization of cell membrane at 0.4 uM by immunofluorescence staining assay; format: functional, cell-based; outline: as §4
ScGT1 [22] = assay: Anti-prion activity against 22L prion protein in mouse ScGT1 cells assessed as Scrapie prion protein level at 4 uM in absence of proteinase K by Western blotting analysis relative to control; format: cell-based; outline: as §1
ScN2a [23] = assay: Cytotoxicity against mouse ScN2a cells upto 10 uM; format: cell-based; outline: as §2
ScN2a [24] = assay: Anti-prion activity in mouse ScN2a cells at 1N in presence of proteinase K by Western blotting analysis relative to control; format: functional; outline: as §3
ScN2a [25] = assay: Anti-prion activity against RML prion protein in mouse ScN2a cells assessed as Scrapie prion protein level at 4 uM in presence of proteinase K by Western blotting analysis relative to control; format: cell-based; outline: as §1
ScN2a [26] = assay: Anti-prion activity in mouse ScN2a cells at 1:5 Prp to compound concentration in presence of proteinase K by Western blotting analysis relative to control; format: functional; outline: as §3
ScN2a [27] = assay: Anti-prion activity in mouse ScN2a cells in absence of proteinase K by Western blotting analysis relative to control; format: functional; outline: as §1
[28] = Anti-prion activity against RML prion protein in mouse ScN2a cells in presence of proteinase K by Western blotting analysis; format: cell-based
Outline: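 ScN2a-RML cells treated 4 days with 8 concentrations from 0 to 4 µM. Lysates PK-digested (10 µg PK, 1 h, 37 °C) and ultracentrifuged. Pellets denatured in 8 M GdnHCl and coated on ELISA plates overnight at 4 °C. Detection with W226 (1.5 µg/mL), HRP secondary and TMB, A450. IC50 taken from the dose-response curve, with Western blot confirmation.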

ScN2a [29] = assay: Anti-prion activity in mouse ScN2a cells at 1:5 Prp to compound concentration in absence of proteinase K by Western blotting analysis relative to control; format: functional; outline: as §3

## Cn1c(=O)c2cc(C(=O)N3CCC(Cc4ccccc4)CC3)sc2c2ccc(Cl)cc21
ScN2a [1]
  Activity: 99.6%
N2a [2]
  Activity: Non-Toxic
ScN2a [3]
  Activity: 82.4%
N2a [4]
  Activity: Non-Toxic
N2a [5]
  Activity: Non-Toxic

## Cn1c(CSc2ccnc3cc(Cl)ccc23)nnc1SCC(=O)N1CCN(c2ccccc2)CC1
ScN2a [1]
  Activity: 85.8%
N2a [2]
  Activity: Non-Toxic
ScN2a [3]
  Activity: 88%
N2a [4]
  Activity: Non-Toxic
N2a [5]
  Activity: Non-Toxic

## Cn1c(=O)c2cc(C(=O)Nc3ccc(Oc4ccccc4)cc3)sc2c2ccc(Cl)cc21
ScN2a [1]
  Activity: 92.5%
N2a [2]
  Activity: Non-Toxic
ScN2a [3]
  Activity: 94.4%
N2a [4]
  Activity: Non-Toxic
N2a [5]
  Activity: Non-Toxic

## CCOc1ccc(CNC(=O)CSc2c3c(nc4cc(Cl)ccc24)CCCC3)cc1
ScN2a [1]
  Activity: 110%
N2a [2]
  Activity: Non-Toxic
ScN2a [3]
  Activity: 102%
N2a [4]
  Activity: Non-Toxic
N2a [5]
  Activity: Non-Toxic

## C/C(=N\Nc1ccnc2cc(Cl)ccc12)c1ccc2c(c1)N(CCN(C)C)c1ccccc1S2
ScN2a [1]
  Activity: 60.2%
ScN2a [3]
  Activity: 8.6%

## COC(=O)c1ccc(COc2ccc(/C=N/Nc3ccnc4cc(Cl)ccc34)cc2OC)cc1
ScN2a [1]
  Activity: 95.6%
N2a [2]
  Activity: Non-Toxic
ScN2a [3]
  Activity: 82.3%
N2a [4]
  Activity: Non-Toxic
N2a [5]
  Activity: Non-Toxic

## C/C(=N\Nc1ccnc2cc(Cl)ccc12)c1ccc2c(c1)N(CCCN(C)C)c1ccccc1S2
ScN2a [1]
  Activity: 68.7%
ScN2a [3]
  Activity: 11.9%

## C/C(=N\Nc1ccnc2cc(Cl)ccc12)c1ccc2c(c1)N(CCN1CCCCC1)c1ccccc1S2
ScN2a [1]
  Activity: 70.2%
ScN2a [3]
  Activity: 13.6%

## C/C(=N\Nc1ccnc2cc(Cl)ccc12)c1ccc2c(c1)N(CCN1CCN(C)CC1)c1ccccc1S2
ScN2a [1]
  Activity: 55.9%
ScN2a [3]
  Activity: 4.4%

## O=C(Nc1ccc(Oc2ccccc2)cc1)c1cc2cc3ccc(Cl)cc3nc2o1
ScN2a [1]
  Activity: 92.6%
N2a [2]
  Activity: Non-Toxic
ScN2a [3]
  Activity: 109%
N2a [4]
  Activity: Non-Toxic
N2a [5]
  Activity: Non-Toxic

## CCc1ccc(CNC(=O)CSc2c3c(nc4cc(Cl)ccc24)CCCC3)cc1
ScN2a [1]
  Activity: 83.5%
N2a [2]
  Activity: Non-Toxic
ScN2a [3]
  Activity: 77.1%
N2a [4]
  Activity: Non-Toxic
N2a [5]
  Activity: Non-Toxic

## C/C(=N\Nc1ccnc2cc(Cl)ccc12)c1ccc2c(c1)Nc1ccccc1S2
ScN2a [6]
  Activity: 5.1%
ScN2a [7]
  Activity: 117.6%
ScGT1 [8]
  Activity: 42%
ScN2a [9]
  Activity: 114.4%
ScGT1 [10]
  Activity: 11%
ScN2a [11]
  Activity: 90.1%
ScN2a [1]
  Activity: 55.7%
ScN2a [12]
  Activity: 51.7%
ScN2a [13]
  Activity: 25.2%
ScN2a [14]
  Activity: 98.4%
N2a [2]
  Activity: Non-Toxic
ScN2a [15]
  Activity: 65.7%
N2a [16]
  Activity: inactive
ScN2a [17]
  Activity: 108.2%
ScN2a [18]
  Activity: 48.7%
ScN2a [3]
  Activity: 35.6%
ScN2a [19]
  Activity: 62.1%
N2a [4]
  Activity: Non-Toxic
ScGT1 [20]
  Activity: 12.3%
N2a [21]
  Activity: inactive
ScGT1 [22]
  Activity: 39.2%
ScN2a [23]
  Activity: Non-Toxic
ScN2a [24]
  Activity: 22.6%
ScN2a [25]
  Activity: 9.4%
ScN2a [26]
  Activity: 13.6%
ScN2a [27]
  Activity: 48.8%
[28]
  IC50: 0.42 µM
ScN2a [29]
  Activity: 41%
N2a [5]
  Activity: Non-Toxic

## COc1ccc2nc(NC(=O)c3cc4c(=O)n(C)c5cc(Cl)ccc5c4s3)sc2c1
ScN2a [1]
  Activity: 69.1%
N2a [2]
  Activity: Non-Toxic
ScN2a [3]
  Activity: 85.4%
N2a [4]
  Activity: Non-Toxic
N2a [5]
  Activity: Non-Toxic

## Cc1cc(/C=N/Nc2ccnc3cc(Cl)ccc23)c(C)cc1/C=N/Nc1ccnc2cc(Cl)ccc12
ScN2a [1]
  Activity: 63.8%
N2a [2]
  Activity: Non-Toxic
ScN2a [3]
  Activity: 70.9%
N2a [4]
  Activity: Non-Toxic
N2a [5]
  Activity: Non-Toxic

## C/C(=N\Nc1ccnc2cc(Cl)ccc12)c1ccc2c(c1)N(CCN1CCOCC1)c1ccccc1S2
ScN2a [1]
  Activity: 95.3%
ScN2a [3]
  Activity: 70.3%
